Assay results as given in PMC8809394 (Chemical Science, 2022).
Substitutions are numbered along the chain they refer to. Values joined by “and” are separate entries in the source; they are usually repeats but may differ in a detail not shown here. Identical values can stand only once.

How the values were obtained:
[1] = biological target: T1, POPWT (prolyl oligopeptidase) (Pyrococcus furiosus, UniProt Q51714); experiment: Luminescence lifetime titration, cofactor binding to POPWT; conditions: for Kd: POPWT 0-300 μM, cofactor 5 μM, MQ H2O (+/- 0.5% ACN); for Δ lifetime (free vs. bound cofactor): non-covalent binding to POPWT
T1 sequence (Q51714 1-616): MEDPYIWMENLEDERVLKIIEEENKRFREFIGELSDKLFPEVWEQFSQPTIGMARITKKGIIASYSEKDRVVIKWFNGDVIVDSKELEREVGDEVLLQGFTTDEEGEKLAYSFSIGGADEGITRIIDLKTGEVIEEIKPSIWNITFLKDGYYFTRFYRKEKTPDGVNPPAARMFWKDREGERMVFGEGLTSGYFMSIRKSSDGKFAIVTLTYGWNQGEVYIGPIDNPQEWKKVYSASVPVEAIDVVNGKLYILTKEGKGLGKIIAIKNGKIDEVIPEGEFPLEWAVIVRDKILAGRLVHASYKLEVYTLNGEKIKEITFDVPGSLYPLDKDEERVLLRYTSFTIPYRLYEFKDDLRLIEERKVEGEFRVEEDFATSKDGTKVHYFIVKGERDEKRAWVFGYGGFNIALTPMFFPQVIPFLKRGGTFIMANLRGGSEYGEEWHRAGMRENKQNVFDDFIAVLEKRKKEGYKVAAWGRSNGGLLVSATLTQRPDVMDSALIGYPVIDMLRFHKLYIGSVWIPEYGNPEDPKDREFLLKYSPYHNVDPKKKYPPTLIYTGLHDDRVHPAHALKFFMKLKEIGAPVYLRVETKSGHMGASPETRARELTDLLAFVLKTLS
How it was run: (§1)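 Non-covalent binding is measured by luminescence lifetime titration of the Ru(Bpy)3 2+-type cofactor against Pyrococcus furiosus prolyl oligopeptidase scaffold variants. Kd comes from the titration. Δ lifetime is the lifetime difference between free and bound cofactor. Each plotted point is a single measurement. Error bars are standard deviations from single-exponential tail fitting of the decay data.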

[2] = biological target: T2, POPNeg (prolyl oligopeptidase variant) (Pyrococcus furiosus, UniProt Q51714, G99D/K255A/R198A/R338A/R55A/W142D/Y326D); experiment: Luminescence lifetime titration, cofactor binding to POPNeg; conditions: non-covalent binding to POPNeg
T2 sequence (Q51714 1-616 R55A/G99D/W142D/R198A/K255A/Y326D/R338A): T1 sequence (Q51714 1-616) with R55A, G99D, W142D, R198A, K255A, Y326D, R338A
How it was run: as §1

[3] = biological target: BSA (Bos taurus, UniProt P02769); experiment: Luminescence lifetime titration with BSA; assay type: binding; conditions: 3a 5 μM, BSA in MQ H2O
Chain of BSA (P02769 25-607): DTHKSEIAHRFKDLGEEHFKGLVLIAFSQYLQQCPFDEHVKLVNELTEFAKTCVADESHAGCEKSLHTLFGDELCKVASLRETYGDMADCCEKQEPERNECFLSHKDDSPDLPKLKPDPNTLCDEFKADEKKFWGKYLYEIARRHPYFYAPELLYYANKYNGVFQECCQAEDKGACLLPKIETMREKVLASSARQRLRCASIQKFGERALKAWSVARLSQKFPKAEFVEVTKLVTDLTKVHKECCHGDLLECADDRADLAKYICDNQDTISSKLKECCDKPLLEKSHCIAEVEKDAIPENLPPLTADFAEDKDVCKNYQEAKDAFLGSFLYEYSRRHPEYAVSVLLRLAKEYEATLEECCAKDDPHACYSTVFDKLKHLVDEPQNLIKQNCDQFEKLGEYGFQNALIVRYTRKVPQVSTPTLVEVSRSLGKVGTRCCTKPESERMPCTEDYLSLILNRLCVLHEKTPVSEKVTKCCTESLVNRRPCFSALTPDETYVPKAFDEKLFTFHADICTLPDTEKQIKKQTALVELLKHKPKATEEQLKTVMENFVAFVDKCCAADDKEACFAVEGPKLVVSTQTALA

[4] = deoxygenated acetonitrile ref 5,8; cited from earlier work
[5] = biological target: T3, POPNeut (prolyl oligopeptidase variant) (Pyrococcus furiosus, UniProt Q51714, G99A/K255A/R198A/R338A/R55A/W142A/Y326A); experiment: Luminescence lifetime titration, cofactor binding to POPNeut
T3 sequence (Q51714 1-616 R55A/G99A/W142A/R198A/K255A/Y326A/R338A): T1 sequence (Q51714 1-616) with R55A, G99A, W142A, R198A, K255A, Y326A, R338A
How it was run: as §1

[6] = Luminescence lifetime; assay type: physicochemical; conditions: MQ H2O; λexc 450 nm, λem 620 nm; covalent ArMs 50 μM

Row | Structure (SMILES) | Kd [1] | Δ lifetime (free vs. bound cofactor) [1] [ns] | Δ lifetime (free vs. bound cofactor) [2] [ns] | binding to BSA [3] | binding to BSA ([3]; listed as Ru(Bpy)3^2+) | luminescence lifetime [4] [ns] | Kd ([5]; POPNeut 0-300 μM, cofactor 5 μM, MQ H2O) | Δ lifetime (free vs. bound cofactor) ([5]; non-covalent binding to POPNeut) [ns] | Lifetime (luminescence) [6] [ns]
1 | O=C([O-])c1ccnc(-c2cc(C(=O)[O-])ccn2)c1.[Ru+2].c1ccc(-c2ccccn2)nc1.c1ccc(-c2ccccn2)nc1 [3d] | 30 µM and 29.5 µM | 35 | 125 | – | – | – | – | – | –
2 | [Cl-].[Cl-].[Ru+2].c1ccc(-c2ccccn2)nc1.c1ccc(-c2ccccn2)nc1.c1ccc(-c2ccccn2)nc1 [3a, Ru(Bpy)3^2+] | 28 µM and 28.3 µM | 96 | 183 | minimal non-specific binding affinity | negligible binding | 930 | 1.7 µM and 1.65 µM | 166 | 573
3 | [Ru+2].c1ccc(-c2ccccn2)nc1.c1ccc(-c2ccccn2)nc1.c1ccc(-c2ccccn2)nc1 [3b] | 30 µM and 30.1 µM | 110 | – | – | – | – | – | – | –
